Test results taken from ChEMBL document CHEMBL1137702, “Identification of hydrolytically stable and selective P2Y(1) receptor agonists” (Eur J Med Chem, 2009).
Active and inactive are the calls of the source. No cut-off for these calls is given here.

Biological target: T1, Ectonucleotide pyrophosphatase/phosphodiesterase family member 1 (Homo sapiens) (UniProt P22413)
T1 sequence (whole entry): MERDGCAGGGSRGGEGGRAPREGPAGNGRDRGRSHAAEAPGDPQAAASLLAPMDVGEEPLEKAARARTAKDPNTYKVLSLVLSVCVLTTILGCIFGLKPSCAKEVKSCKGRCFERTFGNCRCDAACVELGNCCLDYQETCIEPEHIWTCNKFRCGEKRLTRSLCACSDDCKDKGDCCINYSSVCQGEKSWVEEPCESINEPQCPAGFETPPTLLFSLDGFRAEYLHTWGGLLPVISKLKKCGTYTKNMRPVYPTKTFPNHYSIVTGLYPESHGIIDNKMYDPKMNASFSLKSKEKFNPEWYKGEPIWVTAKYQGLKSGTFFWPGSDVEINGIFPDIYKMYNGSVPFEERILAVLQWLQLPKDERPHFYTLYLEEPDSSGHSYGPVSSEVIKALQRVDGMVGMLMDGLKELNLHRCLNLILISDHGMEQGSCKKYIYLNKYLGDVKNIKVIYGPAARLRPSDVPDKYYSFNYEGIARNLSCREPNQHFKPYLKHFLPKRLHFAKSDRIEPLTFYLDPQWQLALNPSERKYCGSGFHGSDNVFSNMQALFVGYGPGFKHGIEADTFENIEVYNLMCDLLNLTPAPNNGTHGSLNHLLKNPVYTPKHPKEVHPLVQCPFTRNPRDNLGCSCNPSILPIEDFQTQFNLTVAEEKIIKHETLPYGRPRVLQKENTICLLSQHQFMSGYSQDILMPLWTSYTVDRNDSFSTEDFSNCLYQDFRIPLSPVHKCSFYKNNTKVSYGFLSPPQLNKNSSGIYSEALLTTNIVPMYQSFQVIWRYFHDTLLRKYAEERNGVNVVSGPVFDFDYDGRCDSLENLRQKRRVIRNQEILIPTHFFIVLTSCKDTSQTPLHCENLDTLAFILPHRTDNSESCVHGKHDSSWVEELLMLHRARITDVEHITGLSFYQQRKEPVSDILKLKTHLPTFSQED
Experiment: Inhibition of human NPP1 expressed in human 293T cells
Format: cell-based
Settings: not given

| SMILES | Activity |
| --- | --- |
| BP(=O)(OC[C@H]1O[C@@H](n2cnc3c(N)nc(SC)nc32)[C@H](O)[C@@H]1O)OP(=O)(O)CP(=O)(O)O (single isomer, unassigned; diastereomer A) | inactive |
| BP(=O)(OC[C@H]1O[C@@H](n2cnc3c(N)ncnc32)[C@H](O)[C@@H]1O)OP(=O)(O)CP(=O)(O)O (single isomer, unassigned; diastereomer B) | inactive |
| CSc1nc(N)c2ncn([C@@H]3O[C@H](COP(=O)(O)OP(=O)(O)CP(=O)(O)O)[C@@H](O)[C@H]3O)c2n1 | inactive |

Biological target: P2Y purinoceptor 6 (Rattus norvegicus) (UniProt Q63371)
Sequence (Q63371 whole entry): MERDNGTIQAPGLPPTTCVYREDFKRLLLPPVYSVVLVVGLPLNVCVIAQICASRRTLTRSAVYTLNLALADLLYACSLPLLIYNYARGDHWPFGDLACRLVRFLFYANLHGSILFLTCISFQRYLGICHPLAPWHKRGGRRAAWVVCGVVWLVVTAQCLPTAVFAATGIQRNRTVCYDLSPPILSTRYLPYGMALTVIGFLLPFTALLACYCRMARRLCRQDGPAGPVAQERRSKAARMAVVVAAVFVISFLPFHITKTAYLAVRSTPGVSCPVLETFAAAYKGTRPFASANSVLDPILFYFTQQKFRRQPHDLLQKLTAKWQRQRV
Experiment: Agonist activity at rat P2Y6 receptor expressed in human 1321N1 cells assessed as increase in intracellular calcium concentration at 100 uM by dual-excitation spectrofluorimetric analysis
Format: functional, cell-based
Settings: not given

| SMILES | Activity |
| --- | --- |
| BP(=O)(OC[C@H]1O[C@@H](n2cnc3c(N)ncnc32)[C@H](O)[C@@H]1O)OP(=O)(O)CP(=O)(O)O (single isomer, unassigned; diastereomer B) | Active |
| CSc1nc(N)c2ncn([C@@H]3O[C@H](COP(=O)(O)OP(=O)(O)CP(=O)(O)O)[C@@H](O)[C@H]3O)c2n1 | Active |

Biological target: T2, Ectonucleoside triphosphate diphosphohydrolase 1 (Homo sapiens) (UniProt P49961)
T2 sequence (whole entry): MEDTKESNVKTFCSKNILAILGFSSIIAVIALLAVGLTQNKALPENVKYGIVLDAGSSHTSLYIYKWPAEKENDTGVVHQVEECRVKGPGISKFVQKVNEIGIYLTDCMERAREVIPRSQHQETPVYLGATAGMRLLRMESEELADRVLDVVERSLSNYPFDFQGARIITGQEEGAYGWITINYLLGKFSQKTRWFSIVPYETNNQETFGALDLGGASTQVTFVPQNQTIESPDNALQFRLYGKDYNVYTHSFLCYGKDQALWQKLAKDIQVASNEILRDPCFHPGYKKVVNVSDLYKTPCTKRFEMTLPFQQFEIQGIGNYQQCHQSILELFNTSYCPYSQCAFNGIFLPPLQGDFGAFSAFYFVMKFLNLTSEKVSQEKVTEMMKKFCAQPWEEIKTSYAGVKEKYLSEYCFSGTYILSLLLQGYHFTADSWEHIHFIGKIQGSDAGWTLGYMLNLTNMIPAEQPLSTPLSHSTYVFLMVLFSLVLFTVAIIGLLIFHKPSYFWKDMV
Experiment: Activity of human NTPDase 1 expressed in human 293T cells assessed as drug hydrolysis at 100 uM after 20 mins relative to ATP
Format: cell-based
Set-up: scale not given: the % may be the effect or the level left
Settings: not given
Summary of the method: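 Human NTPDase1, 2, 3 or 8 in crude extracts of transfected 293T cells, pre-incubated 3 min at 37 °C in Tris-Ringer buffer pH 7.4. […] Untransfected-cell extract activity subtracted.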

| SMILES | Activity [%] |
| --- | --- |
| BP(=O)(OC[C@H]1O[C@@H](n2cnc3c(N)nc(SC)nc32)[C@H](O)[C@@H]1O)OP(=O)(O)CP(=O)(O)O (single isomer, unassigned; diastereomer A) | < 1 |
| BP(=O)(OC[C@H]1O[C@@H](n2cnc3c(N)ncnc32)[C@H](O)[C@@H]1O)OP(=O)(O)CP(=O)(O)O (single isomer, unassigned; diastereomer B) | 0 |
| CSc1nc(N)c2ncn([C@@H]3O[C@H](COP(=O)(O)OP(=O)(O)CP(=O)(O)O)[C@@H](O)[C@H]3O)c2n1 | 8 |

Biological target: P2Y purinoceptor 1 (Meleagris gallopavo) (UniProt P49652)
Sequence (P49652 whole entry): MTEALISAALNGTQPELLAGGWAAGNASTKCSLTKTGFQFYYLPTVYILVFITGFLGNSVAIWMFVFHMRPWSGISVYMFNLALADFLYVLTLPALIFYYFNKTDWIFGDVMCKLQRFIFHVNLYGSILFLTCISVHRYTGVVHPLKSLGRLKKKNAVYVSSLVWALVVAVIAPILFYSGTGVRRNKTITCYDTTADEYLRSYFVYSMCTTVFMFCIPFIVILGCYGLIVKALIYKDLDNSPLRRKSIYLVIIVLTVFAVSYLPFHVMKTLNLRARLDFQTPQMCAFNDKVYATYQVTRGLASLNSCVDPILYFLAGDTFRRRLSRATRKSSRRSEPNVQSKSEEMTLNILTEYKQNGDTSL
Experiment: Antagonist activity at turkey P2Y1 receptor expressed in human 1321N1 cells assessed as inhibition of 2-MeS-ADP-induced increase in intracellular calcium concentration by dual-excitation spectrofluorimetric analysis
Format: functional, cell-based
Settings: not given
Summary of the method: (§1)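 Fura-2-loaded suspensions of stably transfected 1321N1 cells were assayed at 37 °C in HEPES-buffered saline pH 7.4 with 1 mM Ca2+ and Mg2+. […] [Ca2+]i was read by dual-excitation spectrofluorometry.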

| SMILES | Activity |
| --- | --- |
| BP(=O)(OC[C@H]1O[C@@H](n2cnc3c(N)nc(SC)nc32)[C@H](O)[C@@H]1O)OP(=O)(O)CP(=O)(O)O (single isomer, unassigned; diastereomer A) | inactive |
| BP(=O)(OC[C@H]1O[C@@H](n2cnc3c(N)ncnc32)[C@H](O)[C@@H]1O)OP(=O)(O)CP(=O)(O)O (single isomer, unassigned; diastereomer B) | inactive |
| CSc1nc(N)c2ncn([C@@H]3O[C@H](COP(=O)(O)OP(=O)(O)CP(=O)(O)O)[C@@H](O)[C@H]3O)c2n1 | inactive |

System: not listed separately
Experiment: Chemical stability assessed as hydrolysis half life at 1.5 mg at pH 1.4 measured at 24 hrs interval for 12 days by 31P NMR analysis
Format: physicochemical
Settings: not given
Summary of the method: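 1.5 mg in 0.2 M HCl/KCl with D2O, pH adjusted to 1.4, kept at 37 °C. 31P NMR spectra, 500 scans each, were recorded about every 24 h for 12 days to obtain half-life.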

| SMILES | half-life [h] |
| --- | --- |
| CSc1nc(N)c2ncn([C@@H]3O[C@H](COP(=O)(O)OP(=O)(O)CP(=O)(O)O)[C@@H](O)[C@H]3O)c2n1 | 65 |

System: Serum
Experiment: Metabolic stability in human serum assessed as hydrolysis half life at 0.25 mM measured for 4 days by HPLC
Format: ADME, cell-free
Settings: 96 h, 250 µM
Summary of the method: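 Human serum (healthy donors; clotted 12 h at 4 °C, spun 1500 × g, stored −80 °C) diluted with RPMI-1640, incubated with 0.25 mM nucleotide at 37 °C for 1–96 h. Stopped with HCl, neutralized with KOH, analysed by C18 HPLC (KH2PO4 pH 4.5/acetonitrile). t1/2 from peak-area change.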

| SMILES | t1/2 [h] |
| --- | --- |
| CSc1nc(N)c2ncn([C@@H]3O[C@H](COP(=O)(O)OP(=O)(O)CP(=O)(O)O)[C@@H](O)[C@H]3O)c2n1 | 12.7 |

Biological target: P2Y purinoceptor 6 (Rattus norvegicus) (UniProt Q63371)
Experiment: Antagonist activity at rat P2Y6 receptor expressed in human 1321N1 cells assessed as inhibition of UDP-induced increase in intracellular calcium concentration by dual-excitation spectrofluorimetric analysis
Format: functional, cell-based
Settings: not given
Summary of the method: as §1

| SMILES | Activity |
| --- | --- |
| BP(=O)(OC[C@H]1O[C@@H](n2cnc3c(N)nc(SC)nc32)[C@H](O)[C@@H]1O)OP(=O)(O)CP(=O)(O)O (single isomer, unassigned; diastereomer A) | inactive |
| BP(=O)(OC[C@H]1O[C@@H](n2cnc3c(N)ncnc32)[C@H](O)[C@@H]1O)OP(=O)(O)CP(=O)(O)O (single isomer, unassigned; diastereomer B) | inactive |
| CSc1nc(N)c2ncn([C@@H]3O[C@H](COP(=O)(O)OP(=O)(O)CP(=O)(O)O)[C@@H](O)[C@H]3O)c2n1 | inactive |

Biological target: P2Y purinoceptor 4 (Homo sapiens, UniProt P51582)
Sequence (P51582 whole entry): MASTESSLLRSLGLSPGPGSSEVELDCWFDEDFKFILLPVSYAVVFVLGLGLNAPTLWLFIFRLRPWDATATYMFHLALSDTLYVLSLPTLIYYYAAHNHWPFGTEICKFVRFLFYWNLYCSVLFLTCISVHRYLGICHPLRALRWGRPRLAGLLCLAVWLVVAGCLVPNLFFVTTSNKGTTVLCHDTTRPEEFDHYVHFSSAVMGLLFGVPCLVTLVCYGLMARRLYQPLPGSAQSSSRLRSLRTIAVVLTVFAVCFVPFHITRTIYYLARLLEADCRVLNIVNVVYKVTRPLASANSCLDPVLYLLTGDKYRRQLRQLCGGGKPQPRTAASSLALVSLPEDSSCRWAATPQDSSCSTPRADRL
Experiment: Antagonist activity at human P2Y4 receptor expressed in human 1321N1 cells assessed as inhibition of UTP-induced increase in intracellular calcium concentration by dual-excitation spectrofluorimetric analysis
Format: functional, cell-based
Settings: not given
Summary of the method: as §1

| SMILES | Activity |
| --- | --- |
| BP(=O)(OC[C@H]1O[C@@H](n2cnc3c(N)nc(SC)nc32)[C@H](O)[C@@H]1O)OP(=O)(O)CP(=O)(O)O (single isomer, unassigned; diastereomer A) | inactive |
| BP(=O)(OC[C@H]1O[C@@H](n2cnc3c(N)ncnc32)[C@H](O)[C@@H]1O)OP(=O)(O)CP(=O)(O)O (single isomer, unassigned; diastereomer B) | inactive |
| CSc1nc(N)c2ncn([C@@H]3O[C@H](COP(=O)(O)OP(=O)(O)CP(=O)(O)O)[C@@H](O)[C@H]3O)c2n1 | inactive |

Biological target: T2, Ectonucleoside triphosphate diphosphohydrolase 1 (Homo sapiens)
Experiment: Inhibition of human NTPDase 1 expressed in human 293T cells
Format: cell-based
Settings: not given

| SMILES | Activity |
| --- | --- |
| BP(=O)(OC[C@H]1O[C@@H](n2cnc3c(N)nc(SC)nc32)[C@H](O)[C@@H]1O)OP(=O)(O)CP(=O)(O)O (single isomer, unassigned; diastereomer A) | inactive |
| BP(=O)(OC[C@H]1O[C@@H](n2cnc3c(N)ncnc32)[C@H](O)[C@@H]1O)OP(=O)(O)CP(=O)(O)O (single isomer, unassigned; diastereomer B) | inactive |
| CSc1nc(N)c2ncn([C@@H]3O[C@H](COP(=O)(O)OP(=O)(O)CP(=O)(O)O)[C@@H](O)[C@H]3O)c2n1 | inactive |

Biological target: P2Y purinoceptor 2 (Homo sapiens, UniProt P41231)
Sequence (P41231 whole entry): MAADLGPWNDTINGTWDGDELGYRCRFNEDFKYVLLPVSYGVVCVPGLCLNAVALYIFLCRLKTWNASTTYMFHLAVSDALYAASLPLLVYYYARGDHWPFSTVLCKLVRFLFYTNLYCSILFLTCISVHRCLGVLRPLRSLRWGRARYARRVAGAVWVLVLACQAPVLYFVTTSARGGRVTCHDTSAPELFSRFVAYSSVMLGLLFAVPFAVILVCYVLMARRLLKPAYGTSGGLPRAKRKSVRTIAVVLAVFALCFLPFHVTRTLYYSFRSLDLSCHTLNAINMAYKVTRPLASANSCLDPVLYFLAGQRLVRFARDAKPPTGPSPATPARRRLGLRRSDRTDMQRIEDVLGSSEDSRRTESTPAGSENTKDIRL
Experiment: Antagonist activity at human P2Y2 receptor expressed in human 1321N1 cells assessed as inhibition of UTP-induced increase in intracellular calcium concentration by dual-excitation spectrofluorimetric analysis
Format: functional, cell-based
Settings: not given
Summary of the method: as §1

| SMILES | Activity |
| --- | --- |
| BP(=O)(OC[C@H]1O[C@@H](n2cnc3c(N)nc(SC)nc32)[C@H](O)[C@@H]1O)OP(=O)(O)CP(=O)(O)O (single isomer, unassigned; diastereomer A) | inactive |
| BP(=O)(OC[C@H]1O[C@@H](n2cnc3c(N)ncnc32)[C@H](O)[C@@H]1O)OP(=O)(O)CP(=O)(O)O (single isomer, unassigned; diastereomer B) | inactive |
| CSc1nc(N)c2ncn([C@@H]3O[C@H](COP(=O)(O)OP(=O)(O)CP(=O)(O)O)[C@@H](O)[C@H]3O)c2n1 | inactive |

Biological target: P2Y purinoceptor 1 (Meleagris gallopavo, UniProt P49652)
Sequence (P49652 whole entry): as the sequence (P49652 whole entry) above
Experiment: Agonist activity at turkey P2Y1 receptor expressed in human 1321N1 cells assessed as increase in intracellular calcium concentration by dual-excitation spectrofluorimetric analysis
Format: functional, cell-based
Settings: not given

| SMILES | EC50 [nM] |
| --- | --- |
| CSc1nc(N)c2ncn([C@@H]3O[C@H](COP(=O)(O)OP(=O)(O)CP(=O)(O)O)[C@@H](O)[C@H]3O)c2n1 | 80 |

System: not listed separately
Experiment: Stability at 77 ug/ml after 30 mins by HPLC in presence of calf intestine alkaline phosphatase
Format: ADME
Settings: cattle, isolated protein, 0.5 h

| SMILES | Stability |
| --- | --- |
| CSc1nc(N)c2ncn([C@@H]3O[C@H](COP(=O)(O)OP(=O)(O)CP(=O)(O)O)[C@@H](O)[C@H]3O)c2n1 | Stable |

System: not listed separately
Experiment: Dissociation constant, pKa of the compound
Format: physicochemical
Settings: not given

| SMILES | pKa |
| --- | --- |
| CSc1nc(N)c2ncn([C@@H]3O[C@H](COP(=O)(O)OP(=O)(O)CP(=O)(O)O)[C@@H](O)[C@H]3O)c2n1 | 8.4 |
